# Screening results: PubChem BioAssay, several laboratories
# The list is not random: actives were taken first. Their share in the collection is about 4.8%.
# SUMO Mot1 rescue: yeast Mot1-301 growth rescue at high temperature, primary screen, SUMOylation pathway inhibitor project, S. cerevisiae, ATP luminescence, 38.5C | S. cerevisiae Mot1-301 growth rescue; percent above DMSO median, 100 means doubled | growth rescue, % at 18.8 µM | 320,000 tested, 1% active | AID 2716, 2010;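 active means every valid replicate shows activation above 250% relative to neutral control wells; inactive means the rest, any valid replicate at or below 250%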;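 further: OY570 slx delta 5 strain wells were the positive control but not used for scaling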
# CSC inhib: cancer stem cell viability inhibitors, primary screen, luminescence; inhibition, % at 7.5 µM; cancer stem cell-like cells viability; 300,000 tested, 1.1% active; in the data active means inhibition above about 75%; tested in HMLE shEcad cells
# T cruzi repl: inhibitors of intracellular T. cruzi growth, primary screen, luminescence, NIH3T3 host cells | T. cruzi beta-gal in NIH3T3, 90 h | 300,000 tested, 1.4% active | inhibition, % (concentration not given with the values);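 active means mean inhibition across valid replicates above about 55%, limit read from the data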;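 further: signal also drops with host cell toxicity which is not excluded here; 0% = plate median of DMSO wells and 100% = zero luminescence signal; higher percent means less beta-gal luminescence so fewer parasites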
#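 assay system = mouse NIH/3T3 fibroblasts infected with β-gal-expressing T. cruzi Tulahuen C4 | input = 5,000 NIH/3T3 host cells per well | buffer or medium = DMEM plus 2% FBS | timing = 3 h host attachment, then at least 90 h co-culture | measured by = GalScreen luminescence, 60 min | evaluation = luminescence reflecting intracellular parasite burden, expressed as percent inhibition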
# WT yeast gro inh: growth inhibition of WT strain, primary screen, mitochondrial fusion inhibitor project, WT and mutant strains, chemical genetic | AID 1362, 2008 | inhibition, % at 10 µM | 190,000 tested, 2.1% active | mitochondrial fusion phenotypic screen; in the data active means inhibition above about 58%; tested in S. cerevisiae
# Beta cell apopt: inhibitors of cytokine-induced beta cell apoptosis, primary screen, luminescence. 300,000 tested, 0.8% active. protection from apoptosis, % (no concentration beside the values). INS-1E cytokine-induced death, ATP luminescence, 48 h; percent of positive-control rescue, neutral wells zero;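 active means Every replicate reaches about 75%, or at least half do and their mean reaches it too, limit read from the data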;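 further: 0% = cytokine-treated negative control wells and 100% = positive control rescue; higher means more ATP so stronger rescue from cytokine killing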
# Efflux pump inh: inhibitors of Candida efflux pumps in yeast, primary screen, S. cerevisiae, Nile Red, multiplex. AID 485275, 2010. inhibition, % at 10 µM. S. cerevisiae Candida pump triplex. 330,000 tested, 0.44% active;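 active means plate passing quality check with inhibition over a set limit, or well fluorescence over plate mean plus 4 SD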;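 further: Nile Red retained in pooled yeast measured as flow cytometry median fluorescence; 0% = buffer negative control and 100% = Enniatin B positive control; higher means more Nile Red kept so more efflux inhibition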
# Yeast cmpd fluor: compound fluorescence in yeast efflux pump counter-screen. S. cerevisiae AD/pABC3, flow cytometry. 1,700 tested, 4% active. AID 588517. shares compounds with Efflux pump inh. fluorescence ratio to DMSO, % at 10 µM;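 active means fluorescence ratio to DMSO above its plate's cutoff, the plate mean ratio plus 5 SD, cut at about 210% in these data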;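 further: unstained yeast with no Nile Red so the signal is compound autofluorescence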
# CaMdr1 efflux inh: inhibitors of Candida albicans Mdr1 efflux, confirmation, flow cytometry, singleplex, Cherry Pick1 set | shares compounds with Efflux pump inh | S. cerevisiae AD/CaMDR1, Nile Red efflux | inhibition, % at 10 µM | 1,700 tested, 1% active | AID 588518, 2011; in the data active means inhibition above about 26%;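 further: 0% = DMSO vehicle and 100% = reference inhibitor; higher means more Nile Red retained so more efflux inhibition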
# CaCdr2 efflux inh: inhibitors of Candida albicans Cdr2 efflux pump, confirmation, S. cerevisiae AD/CaCDR2, flow cytometry, cherry pick 1, singleplex; shares compounds with Efflux pump inh; 1,700 tested, 4% active; Nile Red retention; Nile Red retention ratio vs DMSO, % at 10 µM; in the data active means Nile Red retention ratio vs DMSO above about 190%;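 further: higher ratio means more blocking of Cdr2 efflux of the dye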
# CaCdr1 efflux inh: inhibitors of Candida albicans Cdr1 efflux pump, confirmation, S. cerevisiae AD/CaCDR1, flow cytometry, cherry pick 1, singleplex | AID 588522, 2011 | Nile Red efflux | inhibition, % at 10 µM | 1,700 tested, 1% active | shares compounds with Efflux pump inh;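 active means inhibition above the screen-wide mean plus twice its standard deviation, cut at about 32% in these data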
# An asterisk follows results filed as active; ? = inconclusive; · = no result shown.
SMILES,SUMO Mot1 rescue,CSC inhib,T cruzi repl,WT yeast gro inh,Beta cell apopt,Efflux pump inh,Yeast cmpd fluor,CaMdr1 efflux inh,CaCdr2 efflux inh,CaCdr1 efflux inh
COc1ccc(C(CCN2CCOCC2)c2c(OC)cc(OC)c3c(-c4ccccc4)cc(=O)oc23)cc1 (stereo not given),·,·,·,·,·,1.6*,95,0,85,0
Cc1ccc(OCc2cc(C(=O)N(C)Cc3cc(C4CC4)n[nH]3)no2)cc1C,5,1,5,·,?,0,·,·,·,·
O=C(O)c1ccc(CSc2nc3ccccc3o2)cc1,25,0,-19,6,-2,0,·,·,·,·
Cc1cc(C2CC(=O)Nc3ccccc3S2)c(C)s1 (stereo not given),14,-13,-3,·,1,0,97,0,106,0
CC(C)(CNC(=O)c1ccc(S(=O)(=O)Nc2ccc(Cl)cc2)cc1)N1CCOCC1,8,·,·,·,0,0,·,·,·,·
COc1cc(OC)c(NS(=O)(=O)c2ccc(Cl)c(C(=O)OC(C)C(=O)N3CCCC3)c2)cc1Cl (stereo not given),-13,-28,-2,-3,2,7.6*,101,0,91,0
O=C(Nc1ccc(-c2csc(Nc3ccc(Cl)cc3)n2)cc1)c1ccccc1,-1,-3,·,·,3,1,·,·,·,·
CC1CCN(C(=O)c2ccc(NS(C)(=O)=O)cc2)CC1,-15,18,2,1,3,0.6*,99,0,107,0
CC1CC2(CCCCC2)Nc2ccc3ccccc3c21 (stereo not given),105,24,0,44,6,0,·,·,·,·
CCN(CC(=O)Nc1ccc(S(=O)(=O)N2CCCC2)cc1)CC(=O)Nc1ccccc1C(F)(F)F,-12,15,·,·,16,0,·,·,·,·
CN(CC(=O)Nc1c(Cl)cccc1Cl)C(=O)Cc1cccs1,8,·,·,·,0,0,·,·,·,·
CC(=O)c1ccc(S(=O)(=O)N2CCN(C(C)C(=O)N(C)Cc3ccccc3)CC2)cc1 (stereo not given),16,-9,·,·,0,0,·,·,·,·
C/C=C/C(=O)N(CC)c1ccccc1C,·,·,·,6,·,0,·,·,·,·
O=C(CN1CCN(Cc2ccccc2Cl)CC1)N=Nc1c(O)[nH]c2ccccc12,2,24,12,-15,5,13*,107,0,99,0
Cc1ccc(C)c(N2CCN(C(=O)C3CCN(S(=O)(=O)c4c(C)noc4C)CC3)CC2)c1,33,0,32,·,23,0,·,·,·,·
CCOC(=O)c1cccc(NC(=O)/C=C/c2cccc([N+](=O)[O-])c2)c1,11,-7,31,-5,-2,0,·,·,·,·
CCC1(C(=O)c2ccc(Cl)cc2)C2c3ccccc3OC(=O)C21C(=O)Nc1ccccc1 (stereo not given),81,0,2,-12,-1,1.8*,84,0,106,0
Oc1c(Br)cc(Cl)cc1C=Nc1ccc(N2CCOCC2)cc1,17,-9,22,11,·,0,·,·,·,·
CCc1ccc(OCC(=O)NC(NC(=S)Nc2ccccc2)C(Cl)(Cl)Cl)cc1 (stereo not given),-7,·,5,13,9,0,·,·,·,·
CCOC(=O)CN1C(=O)N[C@@H](c2cccc(C(F)(F)F)c2)[C@@H](C(=O)OC)[C@H]1C,-13,12,-1,·,3,0,·,·,·,·
O=C(Nc1ccccc1)c1ccccc1NS(=O)(=O)c1ccc(Cl)s1,-15,43,-28,53,52,0,·,·,·,·
O=C(CCCCl)Oc1ccc2cc(-c3ccc4ccccc4n3)c(=O)oc2c1,16,29,-13,-7,-2,0,·,·,·,·
O=C(Nc1ccncc1)Nc1cccc(Cl)c1,48,-9,43,·,4,0,·,·,·,·
CCOC(=O)c1nn(-c2ccc(F)cc2)c(=O)cc1OCC(=O)Nc1ccc(OCC)cc1,14,13,7,·,-11,0,·,·,·,·
Cc1ccc(N=C(NO)c2nonc2N)c(C)c1,89,-13,-7,-2,·,0,·,·,·,·
SMILES,SUMO Mot1 rescue,CSC inhib,T cruzi repl,WT yeast gro inh,Beta cell apopt,Efflux pump inh,Yeast cmpd fluor,CaMdr1 efflux inh,CaCdr2 efflux inh,CaCdr1 efflux inh
CCN(CC)C(=O)CSC(Nc1ccc(F)cc1)=C(C#N)C#N,-11,-1,-8,·,-5,0,·,·,·,·
COC(=O)c1c(NC(=O)COC(=O)CC(NC(C)=O)c2ccccc2)sc(C)c1C (stereo not given),166,-7,3,·,-1,0,·,·,·,·
Cc1occc1C(=O)NNC(=O)c1ccccc1F,86,8,-4,-6,10,1.1*,105,0,104,0
Cc1cc(OCC(=O)NNC(=O)CCc2ccccc2)ccc1Br,-2,5,-1,·,-5,0,·,·,·,·
CCc1ccc(-c2cc(C(=O)Nc3ccc(S(=O)(=O)NC(C)=O)cc3)c3ccccc3n2)cc1,-8,-9,-7,-1,2,0,104,0,97,0
O=S(=O)(Cc1ccccc1)N1CCN(Cc2ccc3c(c2)OCO3)CC1,78,13,-3,6,-1,1.1*,103,0,93,0
C=CCNC(=O)COC(=O)C1CCN(S(=O)(=O)c2ccc3c(c2)OCCO3)CC1,-16,16,-5,·,-7,0,·,·,·,·
Cc1ccc2[nH]cc(/C=C/c3cc[n+](C)cc3)c2c1,384,-10,59*,·,121*,9.3*,908*,7,137,6
